# What was measured:
# Nrf2 signal pathway = assay: Western blot of Nrf2 signal pathway proteins in HepG-2 cells; format: cell-based
# CYP3A = details: read-out: IC50 value, inhibition of CYP3A activity; rat liver microsomes; cited from earlier work
# Nrf2 pathway = assay: Western blot of Nrf2 pathway proteins in mice liver tissue; format: in vivo; details: Sch B 25.0–100.0 mg/kg oral, 21 days, Western blotting
# Procedure, shortened: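 Mice were dosed orally once daily for 21 days (25.0, 50.0, 100 mg/kg, in 0.5% sodium carboxymethylcellulose). Frozen liver extracts were assayed for protein by Bradford, and equal protein was run on SDS-PAGE and blotted to PVDF. Membranes were blocked in 5% nonfat milk/TBS, probed with anti-Nrf2, HO-1, NQO1, GST or GR at 4°C overnight, then HRP secondary for 1 h at room temperature. Detection was by ECL on X-ray film.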
# CYP3A1 mRNA = details: rat primary hepatocytes, Sch B 0.1 µM; cited from earlier work
# [1] = tested on: P-gp–mediated efflux and CYP3A-mediated metabolism; details: rat, one single dose of Sch B 0.024 mM/kg; cited from earlier work
# [2] = tested on: CYP450 (CYP1A2/2C9/2D6/2E1/3A4); assay: Microsomal CYP450 activity detection; format: in vivo, mice; details: Sch B 25.0, 50.0 and 100.0 mg/kg oral, 21 days, dose-dependent
# Procedure, shortened: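 Livers came from mice dosed orally for 21 days (25.0–100 mg/kg). Livers (~2 g) were homogenised at 4°C in phosphate buffer pH 7.4 with 1.0 mM EDTA and 250 mM sucrose, spun at 9,000× g then 100,000× g, and the pellet resuspended with 250 mM glycerol. Microsomes (0.5 mg/mL) were incubated with a probe cocktail: phenacetin 10 μM, tolbutamide 100 μM, dextromethorphan 2.5 μM, chlorzoxazone 20 μM, midazolam 5 μM. Reactions ran 30 min with 1 mM NADPH and were stopped with methanol. Metabolites were measured by LC–MS/MS.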
# mice liver [3] = assay: Histopathological analysis of H&E-stained mice liver sections; format: in vivo
# Procedure, shortened: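 Mice were given test compound (25.0, 50.0, 100 mg/kg) by mouth daily for 21 days in 0.5% sodium carboxymethylcellulose and killed 24 h after the last dose. Liver was fixed in neutral buffered formalin, embedded in paraffin, cut at 5 μm and stained with H&E.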
# mice liver [4] = assay: TUNEL immunofluorescence staining of mice liver; format: in vivo; details: 100 mg/kg Sch B oral, 21 days
# Procedure, shortened: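 After 21 days of daily oral test compound (25.0–100 mg/kg, 0.5% sodium carboxymethylcellulose), paraffin liver sections (10 μm) were treated with 3% H2O2 in methanol for 10 min and blocked with 1% BSA/PBS for 30 min. They were incubated with […] at 4°C overnight, then Alexa Fluor donkey anti-rabbit (1:500) for 1 h at 37°C. Nuclei were stained with DAPI and sections imaged by fluorescence microscopy. n=6.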
# [5] = Sch B 5 µM, 48-hour incubation, Western blot
structure (smiles),measurement,setting,value
"Nn1nnc2ccccc21 [ABT, 1-aminobenzotriazolea, reference compound]",effect on Sch B-induced activation of Nrf2 and GST expression,"Nrf2 signal pathway; ABT 0.5 mM combined with Sch B 5 µM, 48 hours",suppressed
"COc1cc2c(c(OC)c1OC)-c1c(cc3c(c1OC)OCO3)CC(C)C(C)C2 (stereo not shown) [Sch B, Schisandrin B]",IC50,CYP3A,5.51 µM
same,protein expression of NQO-1 and GST in mice liver,Nrf2 pathway,dose-dependent increase
same,Nrf2 expression in mice liver,Nrf2 pathway; dose-dependent,upregulated
same,expression of CYP3A1 mRNA,CYP3A1 mRNA,significantly increase
same,tacrolimus bioavailability,[1],increase
same,CYP450 (CYP1A2/2C9/2D6/2E1/3A4) activities in livers of mice,[2],considerably increased
same,centrilobular hepatocellular infiltration of lymphocytes,"mice liver [3]; 100 mg/kg Sch B oral, 21 days, H&E-stained liver sections",clearly evident
same,hepatotoxicity in mice,"mice liver [3]; highest dose (100 mg/kg) only, oral, 3 weeks",mild hepatotoxicity
same,HO-1 and GR protein expression,Nrf2 signal pathway; [5],no changes
same,expression of GST,Nrf2 signal pathway; [5],upregulated
same,expression of Nrf2,Nrf2 signal pathway; [5],upregulated
same,positive TUNEL cell in liver,mice liver [4],very limited

# Reference: article PMC6267698 (Drug Design, Development and Therapy, 2018)
